3 compounds from ChEMBL document CHEMBL4699403, “Cyclic boronates as versatile scaffolds for KPC-2 beta-lactamase inhibition” (RSC Med Chem, 2020) can be followed below.

Molecules are shown by their SMILES.

The subject of assay [1] is Klebsiella pneumoniae. The assay is described as follows: Potentiation of cefepime-induced antibacterial activity against Klebsiella pneumoniae Ecl8 transfected with pUBYT vector expressing KPC-2 assessed as cefepime MIC measured after 18 to 24 hrs by CLSI protocol based broth microdilution assay (Rvb >=256 ug/ml). Type of assay: functional. Particulars: time hrs 18-24. The procedure, abridged:
(§1)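 Broth microdilution in cation-adjusted Mueller–Hinton broth per CLSI, triplicate; K. pneumoniae Ecl8 carrying pUBYT with blaKPC-2 under the ISKpn7 promoter. β-Lactam serially diluted with inhibitor fixed at 4 mg per liter (diluted from 100 mM DMSO stock). Incubated at 37 °C for 18 to 24 hours; growth read as absorbance at 600 nm.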
A general note: In broth dilution the organism is exposed to a series of concentrations in liquid medium.

Assay [2] can be described thus: Inhibition of beta lactamase KPC-2 in Klebsiella pneumoniae using nitrocefin as substrate preincubated for 10 mins followed by substrate addition. The method, boiled down: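 KPC-2 was preincubated with cyclic boronate for 10 min in 10 mM HEPES pH 7.5, 150 mM NaCl at 25 °C. 50 μM nitrocefin was then added and initial hydrolysis rates were read at 486 nm. IC50 was derived from the inhibitor concentration dependence of these rates. Inhibitor stocks were 100 mM in DMSO, diluted in buffer.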

The nature of assay [3]: Inhibition of beta lactamase KPC-2 in Klebsiella pneumoniae assessed as apparent inhibition constant using nitrocefin as substrate measured without preincubation by Dixon plot analysis. As to conditions: read-out: Ki(app). The method, boiled down: (§2)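 Direct competition assays at 25 °C in 10 mM HEPES pH 7.5, 150 mM NaCl. A range of cyclic boronate concentrations was mixed with 50 μM nitrocefin, and the reaction was started by adding 1 nM KPC-2. Nitrocefin hydrolysis was followed at 486 nm (Δε 20 500 M-1 cm-1). Kiapp and k2/K were both taken from these competition data. Inhibitor stocks were 100 mM in DMSO, diluted in buffer.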

The test system of assay [4] is Klebsiella pneumoniae. The assay is described as follows: Inhibition of beta lactamase KPC-2 in Klebsiella pneumoniae assessed as apparent second order rate constant K2/K using nitrocefin as substrate. The method, boiled down: as §2
For assay [5], the system named is Klebsiella pneumoniae. The assay is described as follows: Potentiation of meropenem-induced antibacterial activity against Klebsiella pneumoniae Ecl8 transfected with pUBYT vector expressing KPC-2 assessed as meropenem MIC measured after 18 to 24 hrs by CLSI protocol based broth microdilution assay (reference value: 16 ug/ml). Type of assay: functional. Particulars: time hrs 18-24. The procedure, abridged:
as §1

Assay [6] concerns Klebsiella pneumoniae. The assay can be described thus: Irreversible inhibition of beta lactamase KPC-2 in Klebsiella pneumoniae assessed as off-rate constant using nitrocefin as substrate preincubated for 30 mins followed by substrate addition. The method, boiled down: (§3)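 Jump-dilution off-rate assay. 1 μM KPC-2 was preincubated with 8 μM cyclic boronate for 30 min at room temperature, then serially diluted to a final KPC-2 concentration of 500 pM. 50 μM nitrocefin was added and recovery of hydrolysis was monitored at 486 nm in 10 mM HEPES pH 7.5, 150 mM NaCl. koff and half-life were derived from the recovery.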

Assay [7] has as its system Klebsiella pneumoniae. The assay is described as follows: Inhibition of beta lactamase KPC-2 in Klebsiella pneumoniae assessed as irreversible covalent complex formation by measuring half life using nitrocefin as substrate. The method, boiled down: as §3

Take `NCCN[C@H]1CC[C@H](CC(=O)N[C@H]2Cc3cccc(C(=O)O)c3OB2O)CC1`: the MIC in the assay on Klebsiella pneumoniae [1] and in the assay with Klebsiella pneumoniae [5] was not above 0.125 µg/mL each time. Besides, it took 0.037 µM to reach half-maximal inhibition in assay [2] (IC50). The Ki in assay [3] was found to be 1.3 µM. For the same compound, the K in the assay with Klebsiella pneumoniae [4] is 1 10^4/M/s.

Regarding `O=C(NC1CCNCC1)[C@@H]1CC[C@@H]2CN1C(=O)N2OS(=O)(=O)O` [RELEBACTAM], the Ki in assay [3] is 1.2 µM. Also, the K in the assay with Klebsiella pneumoniae [6] came to 0.00087 s⁻¹.

In the case of `O=C(O)C[C@@H]1CC[C@H](NC(=O)Cc2cccs2)B(O)O1` [VABORBACTAM], the MIC in the assay with Klebsiella pneumoniae [1] and in the assay with Klebsiella pneumoniae [5] was not above 0.125 µg/mL each time. Further, inhibition in assay [2] was half-maximal at 0.035 µM (IC50). For the same compound, the Ki in assay [3] came out at 8.5 µM. For the same compound, the K is 6.7 10^2/M/s in the assay on Klebsiella pneumoniae [4] and 0.00016 s⁻¹ in the assay with Klebsiella pneumoniae [6]. In addition, in the assay with Klebsiella pneumoniae [7], the T1/2 stood at 1.2 h.

The term MIC denotes the least concentration at which growth counts as inhibited. Usually IC50 stands for the concentration that gives 50% inhibition.
